This passage reports IC50 results from publication PMC7105014 (Journal of Functional Foods, 2011).

The target in assay [1] is HCV NS3/4A protease (Hepatitis C virus genotype 1a, UniProt P27958). Description: HCV NS3/4A protease inhibition. The class given is biochemical. The procedure, abridged:
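Test compound in DMSO was mixed with HCV NS3/4A protease solution (0.5 μg/ml; SensoLyte 520 kit). The reaction was started with substrate diluted 100× from a DMSO stock. After 30 min at room temperature, fluorescence was read (ex 485/em 535 nm) and corrected with a substrate blank. % inhibition was taken against a compound-free control. IC50 came from concentration–inhibition curves, with embelin as reference inhibitor.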

In assay [2] the target is α-glucosidase. The note with it: read-out: IC50 against α-glucosidase; ref Hakamata et al., 2006; cited from earlier work.

Chain of HCV NS3/4A protease (P27958 1027-1657 limits assumed): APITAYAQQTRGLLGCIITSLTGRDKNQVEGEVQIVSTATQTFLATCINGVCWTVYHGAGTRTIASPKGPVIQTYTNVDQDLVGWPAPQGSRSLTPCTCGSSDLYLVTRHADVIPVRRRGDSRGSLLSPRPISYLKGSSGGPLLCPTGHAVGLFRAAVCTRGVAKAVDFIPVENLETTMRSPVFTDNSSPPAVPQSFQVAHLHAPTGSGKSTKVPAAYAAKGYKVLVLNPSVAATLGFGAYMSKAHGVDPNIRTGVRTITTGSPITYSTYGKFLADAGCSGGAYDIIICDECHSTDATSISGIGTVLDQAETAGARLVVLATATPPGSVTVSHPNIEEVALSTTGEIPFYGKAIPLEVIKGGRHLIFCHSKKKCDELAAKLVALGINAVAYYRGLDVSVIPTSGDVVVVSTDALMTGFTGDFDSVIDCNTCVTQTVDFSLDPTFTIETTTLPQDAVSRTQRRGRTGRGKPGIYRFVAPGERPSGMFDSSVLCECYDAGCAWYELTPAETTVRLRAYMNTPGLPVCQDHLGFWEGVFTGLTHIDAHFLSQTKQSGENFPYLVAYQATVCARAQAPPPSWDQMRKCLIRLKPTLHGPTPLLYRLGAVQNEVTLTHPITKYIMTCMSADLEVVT
Chain of HCV NS3/4A protease (P27958 1658-1711 partner limits assumed): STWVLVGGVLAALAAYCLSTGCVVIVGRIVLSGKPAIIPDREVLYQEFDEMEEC

Turning to `CCCCCCCCCCCC1=C(O)C(=O)C=C(O)C1=O` [Embelin, embelin], in assay [1], the IC50 – broadly, the midpoint of a concentration-inhibition curve – worked out at 10.2 µM. Consider `Oc1cc(O)c2c(c1)O[C@H](c1ccc(O)c(O)c1)[C@@H](O)C2` [(+)-catechin], for which the IC50 in assay [2] was > 500 µM.
